Tests used:
[1] = target: T1, Aurora kinase A (Homo sapiens, UniProt O14965); test: Inhibition of Aurora kinase A
T1 sequence (O14965 whole entry): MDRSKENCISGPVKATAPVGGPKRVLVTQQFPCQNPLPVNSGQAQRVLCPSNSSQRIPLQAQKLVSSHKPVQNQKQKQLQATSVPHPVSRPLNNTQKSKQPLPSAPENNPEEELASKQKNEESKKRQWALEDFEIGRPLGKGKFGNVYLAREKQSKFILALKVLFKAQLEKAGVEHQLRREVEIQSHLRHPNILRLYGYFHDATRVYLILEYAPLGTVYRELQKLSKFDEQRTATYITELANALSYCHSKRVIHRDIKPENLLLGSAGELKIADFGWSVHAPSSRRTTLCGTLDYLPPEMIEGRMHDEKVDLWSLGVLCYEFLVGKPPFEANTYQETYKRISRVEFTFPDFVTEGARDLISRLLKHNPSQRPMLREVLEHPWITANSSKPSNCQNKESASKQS
Method in brief: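 GST-fused Aurora-A was made in insect cells and purified by GST affinity and gel filtration. Compounds were tested as 3-fold dilutions from 10 to 0.0005 µM. Reactions were stopped with EDTA and excess ATP, and substrate phosphorylation was read by streptavidin SPA bead counting.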

[2] = test system: HCT-116; test: Antiproliferation activity against human colon cancer cell line (HCT116); assay type: functional, cell-based
Method in brief: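 HCT-116 cells seeded at 5000 cells/cm² in F12 with 10% FCS, 2 mM L-glutamine and penicillin/streptomycin, 37 °C, 5% CO₂. Next day, dilutions from a 10 mM DMSO stock were added to duplicate wells. After 72 h, cells were trypsinized and counted on a Multisizer 3 counter. Counts were expressed as % of untreated control wells, and IC50 was taken from a sigmoidal fit.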

[3] = target: T2, Aurora kinase C (Homo sapiens, UniProt Q9UQB9); test: Inhibition of Aurora kinase C
T2 sequence (Q9UQB9 whole entry): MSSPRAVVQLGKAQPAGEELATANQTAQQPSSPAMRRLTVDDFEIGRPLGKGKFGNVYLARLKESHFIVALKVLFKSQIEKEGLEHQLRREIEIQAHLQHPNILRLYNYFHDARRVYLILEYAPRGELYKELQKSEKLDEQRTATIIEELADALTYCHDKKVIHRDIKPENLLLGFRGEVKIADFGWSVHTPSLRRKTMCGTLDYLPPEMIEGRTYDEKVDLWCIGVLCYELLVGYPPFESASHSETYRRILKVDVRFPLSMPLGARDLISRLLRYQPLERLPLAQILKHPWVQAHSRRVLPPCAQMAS

[4] = test system: HT-29; test: Antiproliferation activity against HT-29 cell line (HT-29); conditions: Homo sapiens
[5] = target: T2, Aurora kinase C; test: Inhibitory activity against Aurora kinase C
[6] = test system: A2780; test: cells; conditions: Homo sapiens
[7] = target: T3, Aurora kinase B (Homo sapiens, UniProt Q96GD4); test: Inhibitory activity against Aurora kinase B
T3 sequence (Q96GD4 whole entry): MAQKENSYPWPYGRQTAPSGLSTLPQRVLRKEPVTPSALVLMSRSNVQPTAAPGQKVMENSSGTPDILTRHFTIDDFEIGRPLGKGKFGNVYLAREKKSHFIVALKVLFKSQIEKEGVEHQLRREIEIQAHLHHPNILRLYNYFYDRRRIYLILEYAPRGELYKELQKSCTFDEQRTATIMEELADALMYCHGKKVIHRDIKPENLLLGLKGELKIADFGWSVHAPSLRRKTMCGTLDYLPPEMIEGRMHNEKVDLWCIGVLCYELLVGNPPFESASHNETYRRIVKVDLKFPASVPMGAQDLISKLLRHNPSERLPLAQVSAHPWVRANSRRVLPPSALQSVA

[8] = target: T3, Aurora kinase B; test: Inhibition of Aurora kinase B
[9] = test system: HeLa; test: Antiproliferation activity against HeLa cell line; conditions: Homo sapiens
[10] = test system: HL-60; test: Antiproliferation activity against human HL-60 cell line

SMILES | IC50 [1] [nM] | IC50 [2] [nM] | also measured
CN1CCN(c2ccc(C(=O)Nc3[nH]nc4c3CN(C(=O)Cc3ccsc3)C4)cc2)CC1 | 65 | 570 | 
CC(C)(C)c1ccc(C(=O)Nc2n[nH]c3c2CN(C(=O)Cc2ccccc2)C3)cc1 | 130 | 3000 | 
CC(C)(C)c1ccc(C(=O)Nc2n[nH]c3c2CN(C(=O)c2ccco2)C3)cc1 | 41 | 2100 | 
CCc1cccc(CC)c1NC(=O)N1Cc2n[nH]c(NC(=O)c3ccc(N4CCN(C)CC4)cc3)c2C1 [PHA-680632] |  | 45 | IC50 [3]: 120 nM; IC50 [4]: 80 nM; IC50 [5]: 120 nM; IC50 [6]: 110 nM; IC50 [7]: 135 nM; IC50 [8]: 135 nM; IC50 [9]: 410 nM; IC50 [10]: 130 nM
CC(C)(C)c1ccc(C(=O)Nc2[nH]nc3c2CN(C(=O)Cc2ccsc2)C3)cc1 | 5 | 2000 | 
CN1CCN(c2ccc(C(=O)Nc3n[nH]c4c3CN(C(=O)c3ccco3)C4)cc2)CC1 | 160 | 900 | 
CCc1cccc(CC)c1NC(=O)N1Cc2n[nH]c(NC(=O)c3ccc(C(C)(C)C)cc3)c2C1 | 100 | 2200 | 

Reference: ChEMBL document CHEMBL1143616, “Potent and selective Aurora inhibitors identified by the expansion of a novel scaffold for protein kinase inhibition” (J Med Chem, 2005)
